This note sets out measurements from paper PMC7594318 (ACS Omega, 2020).

Read-outs that look alike come from different tables or passages of the source.

Broadly, the IC50 is the midpoint of a concentration-inhibition curve.

What all share (type): cell-based
The test system of assay [1] is human lung adenocarcinoma A549 cells. Briefly: WST-8 cytotoxicity assay, A549 cells. The conditions noted are these: for IC50: read-out: IC50 (μM) A549; for SI (selectivity index): IC50 against normal MRC-5 cells divided by IC50 against A549 cells. The essentials: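 Human lung adenocarcinoma A549 cells, kept in DMEM + 10% FBS at 37 °C, 5% CO2, seeded at 2000 cells/well, preincubated 24 h, then exposed to various concentrations for 72 h (DMSO 0.1–0.2% v/v). WST-8 (CCK-8) reagent 2 h at 37 °C, A450. Growth is sample/control absorbance. IC50 is mean ± SD of triplicates. SN-38 positive control. SI = MRC-5 IC50 / A549 IC50.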
(Formazan colour is commonly taken as a measure of viable cells.)

Assay [2] has as its system human normal lung fibroblast MRC-5 cells. Briefly: WST-8 cytotoxicity assay, normal MRC-5 cells. The note with it: read-out: IC50 (μM) MRC-5. The essentials:
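Normal lung fibroblast MRC-5 cells in α-MEM without ribonucleosides/deoxyribonucleosides + 10% FBS. Seeded at 2000 cells/well, preincubated 24 h, then treated with various concentrations for 72 h (DMSO 0.1–0.2% v/v). WST-8 (CCK-8) reagent 2 h at 37 °C, A450. Growth is the ratio of sample to control absorbance. IC50 is the mean ± SD of triplicates. SN-38 positive control.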

The test system of assay [3] is human promyelocytic leukemia HL-60 cells. Briefly: WST-8 cytotoxicity assay, HL-60 cells. The conditions noted are these: read-out: IC50 (μM) HL-60. The procedure, abridged:
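HL-60 promyelocytic leukemia cells, grown in RPMI 1640 + 10% FBS at 37 °C, 5% CO2, plated at 5000 cells/well with various concentrations for 72 h (DMSO 0.1–0.2% v/v). CCK-8 (WST-8) reagent added for 2 h at 37 °C, absorbance read at 450 nm. Growth is taken as the sample/control absorbance ratio. IC50 is the mean ± SD of triplicate experiments. SN-38 positive control.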

Setting [4] is: Table 3, WST-8, 72 h, mean ± SD of triplicate experiments.
Where [5] appears, read: Table 4, WST-8, 72 h, mean ± SD of triplicate experiments.

Regarding `CCc1c2c(nc3ccc(O)cc13)-c1cc3c(c(=O)n1C2)COC(=O)[C@]3(O)CC` [SN-38, reference compound], the IC50 is 0.038 ± 0.003 µM in assay [1] (setting [4]); 0.052 ± 0.003 µM in assay [1] (setting [5]); less than 0.1 µM in assay [2] (setting [4]); 0.092 ± 0.001 µM in assay [2] (setting [5]); less than 0.05 µM in assay [3] (setting [4]); 0.056 ± 0.002 µM in assay [3] (setting [5]).

In the case of `Cn1c2cccc(=O)c-2nc2ccccc21` [1a, pyocyanin], the IC50 came to 5.52 ± 0.28 µM in assay [1] (Homo sapiens, A549, 72 h); 21.8 ± 2.55 µM in assay [2] (Homo sapiens, MRC5, 72 h); 5.82 ± 0.133 µM in assay [3] (Homo sapiens, HL-60, 72 h). In addition, the “SI (selectivity index)” value in assay [1] (Table 3) is recorded as 3.95.

For `Cn1c2ccc(Br)c(=O)c-2nc2ccccc21` [1b, 2-Bromo-5-methylphenazin-1(5H)-one], the concentration for half-maximal inhibition (IC50) turned out to be 2.59 ± 0.056 µM in assay [1] (Homo sapiens, A549, 72 h); 3.36 ± 0.204 µM in assay [2] (Homo sapiens, MRC5, 72 h); 3.07 ± 0.08 µM in assay [3] (Homo sapiens, HL-60, 72 h). Moreover, the “SI (selectivity index)” value in assay [1] (Table 3) is recorded as 1.30.

As for `CC(C)=CCn1c2ccc(Cl)c(=O)c-2nc2ccccc21` [3c, 2-Chloro-5-(3-methylbut-2-en-1-yl)phenazin-1(5H)-one], the IC50 in assay [1] (Homo sapiens, A549, 72 h) is 0.66 ± 0.016 µM; in assay [2] (Homo sapiens, MRC5, 72 h), 0.66 ± 0.041 µM; in assay [3] (Homo sapiens, HL-60, 72 h), 2.2 ± 0.07 µM. In assay [1] (Table 4), the “SI (selectivity index)” value stood at 1.00.
